Data from PubChem BioAssay AID623985 (Broad Institute, 2012).

target: PvdQ acylase (Pseudomonas aeruginosa); assay: P. aeruginosa PvdQ acylase inhibitors, dose response, biochemical, fluorescence, plate reader, dry powder, set 2 (AID 623985); details: purified PvdQ, 4-MU laurate fluorescence, 60 min
Method in brief: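 Material: purified P. aeruginosa PvdQ; Quantity: 0.02 µM PvdQ; Medium: 50 mM Tris pH 8.0, 50 mM NaCl, 0.2 mM TCEP, Triton X-100; Reagent: 4-methylumbelliferone laurate substrate at 0.8 mM final; Timing: 30 min pre-incubation plus 60 min reaction, room temperature; Technique: 4-methylumbelliferone fluorescence, excitation 303–367 nm, emission 440–460 nm.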

SMILES	AC50 [µM]
N#Cc1cccc(C(C#N)c2ccc(Cl)cc2Cl)n1 (stereo unspecified)	0.303
N#CC(c1cccc(Cl)n1)c1ccc(Cl)cc1Cl (stereo unspecified)	0.17
CCCCC(C#N)c1ccc(Cl)cc1Cl (stereo unspecified)	0.281
N#CC(c1cccc(C(F)(F)F)n1)c1ccc(Cl)cc1F (stereo unspecified)	< 0.003
COc1cccc(C(C#N)c2ccc(F)cc2)n1 (stereo unspecified)	0.124
N#CC(c1ccc(C(F)(F)F)c(Cl)n1)c1ccc(Cl)cc1Cl (stereo unspecified)	2.44
Cc1ccc(C(C#N)c2ccccc2OC(F)(F)F)nc1C#N (stereo unspecified)	0.328
N#CC(c1ccc(C(F)(F)F)c(Cl)n1)c1ccccc1OC(F)(F)F (stereo unspecified)	0.597
N#CC(c1ccc(Cl)cc1Cl)c1ncccc1Cl (stereo unspecified)	0.141
N#CC(c1cccc(Cl)n1)c1ccccc1OC(F)(F)F (stereo unspecified)	0.754
N#CC(c1cccc(Cl)n1)c1ccc(Cl)cc1F (stereo unspecified)	0.0224
N#Cc1cccc(C(C#N)c2ccc(Cl)cc2F)n1 (stereo unspecified)	0.0467
N#CC(c1ccc(F)cc1)c1cccc(C(F)(F)F)n1 (stereo unspecified)	0.00502
CCCCC(C#N)c1ccc(Cl)cc1F (stereo unspecified)	0.315
Cc1ccc(C(C#N)c2ccc(F)cc2)nc1C#N (stereo unspecified)	0.0966
N#CC(c1ccc(C(F)(F)F)cc1)c1cccc(C(F)(F)F)n1 (stereo unspecified)	0.027
N#CC(c1ccc(F)cc1)c1ccc(C(F)(F)F)c(Cl)n1 (stereo unspecified)	0.548
N#Cc1ccc(C(C#N)c2ccc(Cl)cc2Cl)nc1 (stereo unspecified)	1.94
N#CC(c1cccc(C(F)(F)F)n1)c1ccccc1OC(F)(F)F (stereo unspecified)	0.376
N#CC(c1ccc(C(F)(F)F)cc1)c1ccc(C(F)(F)F)c(Cl)n1 (stereo unspecified)	2.95
N#Cc1cccc(C(C#N)c2ccccc2OC(F)(F)F)n1 (stereo unspecified)	0.227
N#CC(c1ccc(C(F)(F)F)c(Cl)n1)c1ccc(Cl)cc1F (stereo unspecified)	0.484
CC(C#N)(c1ccc(Cl)cc1)c1ccc(C(F)(F)F)cn1 (stereo unspecified)	1.23
N#CC(c1ccc(C(F)(F)F)cc1)c1cccc(Cl)n1 (stereo unspecified)	0.357

Other lines, results leading:

AC50 [µM]	SMILES
0.0697	Cc1ccc(C(C#N)c2ccc(Cl)cc2)nc1C#N (stereo unspecified)
0.15	Cc1ccc(C(C#N)c2ccc(Cl)cc2)nc1 (stereo unspecified)
0.0606	N#Cc1cccc(C(C#N)c2ccc(Cl)cc2)n1 (stereo unspecified)
0.171	N#CC(c1ccc(Cl)cc1)c1ccc(C(F)(F)F)cn1 (stereo unspecified)
0.162	Cc1cccc(C(C#N)c2ccc(Cl)cc2)n1 (stereo unspecified)
0.203	CC(C)CC(C#N)c1ccc(Cl)cc1 (stereo unspecified)
0.133	N#CC(CC1CC1)c1ccc(Cl)cc1 (stereo unspecified)
0.0733	N#CC(c1ccc(Cl)cc1)c1ccc(Cl)cn1 (stereo unspecified)
1.59	CCCCC(C#N)c1ccc(C(F)(F)F)cc1 (stereo unspecified)
0.293	CCCC(C#N)c1ccc(Cl)cc1 (stereo unspecified)
< 0.003	N#CC(c1ccc(Cl)cc1)c1ncccc1Cl (stereo unspecified)
1.31	N#Cc1ccc(C(C#N)c2ccc(Cl)cc2)nc1 (stereo unspecified)
0.0455	CCCCC(C#N)c1ccc(F)cc1 (stereo unspecified)
0.0569	CCCCC(C#N)c1ccc(Cl)cc1 (stereo unspecified)
0.0179	N#CC(c1ccc(Cl)cc1)c1cccc(Cl)n1 (stereo unspecified)
0.00416	N#CC(c1ccc(Cl)cc1)c1cccc(C(F)(F)F)n1 (stereo unspecified)
0.609	N#CC(c1ccc(Cl)cc1)c1ccc(C(F)(F)F)c(Cl)n1 (stereo unspecified)
